The subject of one series is SK-MEL-5. Put plainly: Growth inhibition of human SK-MEL-5 cells after 72 hrs by SRB assay. To be noted: SK-MEL-5, 72 h. Format: functional, cell-based. Summed up:
(§1)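 Melanoma cells were exposed to a range of compound concentrations for 72 h. Growth inhibition was read as biomass by sulforhodamine B staining. IC50 is the average of three separate occasions, given with standard deviation, from dose–response curves.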
A general note: Sulforhodamine B stains cellular protein and so reports cell mass.

The next series has as its system UACC-62. The experiment in a line: Growth inhibition of human UACC62 cells after 72 hrs by SRB assay. Format: functional, cell-based. To be noted: UACC-62, 72 h. Summed up: as §1
Another series concerns MCF7. Put plainly: Antiproliferative activity against human MCF7 cells after 72 hrs by SRB assay. It counts as functional, cell-based. To be noted: MCF7, 72 h. In short, it runs like this:
(§2)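 Cancer cell lines were incubated with compound for 72 h. Growth or viability was measured by a method given in the supporting information. IC50 values are averages with standard deviations from three independent experiments.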

A further series has as its system PC-12. The experiment in a line: Antiproliferative activity against rat PC12 cells after 72 hrs by SRB assay. It counts as functional, cell-based. To be noted: PC-12, 72 h. Summed up:
as §2

Series [1] concerns U-937. Put plainly: Antiproliferative activity against human U937 cells after 72 hrs by SRB assay. It counts as functional, cell-based. To be noted: U-937, 72 h. In short, it runs like this: as §2
Series [2] deals with HL-60. Put plainly: Antiproliferative activity against human HL60 cells after 72 hrs by SRB assay. Format: functional, cell-based. To be noted: HL-60, 72 h. In short, it runs like this: as §2
The test system of series [3] is HL-60. The experiment in a line: Cell cycle arrest in human HL60 cells assessed as accumulation at G1 phase at 20 uM after 6 hrs by flow cytometry using propidium iodide staining. It counts as functional, cell-based. Summed up:
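HL-60 cells were treated for 6 h with 20 µM compound or with vehicle alone. They were then stained with propidium iodide and analysed by flow cytometry for the percentage of cells in G0/G1, S and G2/M.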
For orientation: In flow cytometry, cells or beads pass a laser one at a time.

Series [4] in a line: Aqueous solubility in phosphate-buffered saline at pH 7.4. It counts as physicochemical. To be noted: read-out: Stability.
Series [5] concerns U-937. Put plainly: Induction of apoptosis in human U937 cells assessed as nonviable necrotic cells at 100 uM after 48 hrs by flow cytometry using FITC-conjugated annexin V and propidium iodide staining relative to control. Format: functional. In short, it runs like this:
(§3)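 U-937 cells were exposed for 48 h to 100 µM compound or to vehicle. Cells were stained with FITC-conjugated Annexin V to detect phosphatidylserine externalization and with propidium iodide to test membrane integrity, then quantified by flow cytometry. Quadrants were scored, with Annexin V-positive/propidium iodide-negative taken as early apoptotic.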

Series [6] deals with U-937. The experiment in a line: Induction of apoptosis in human U937 cells assessed as viable cells at 100 uM after 48 hrs by flow cytometry using FITC-conjugated annexin V and propidium iodide staining relative to control. It counts as functional. To be noted: U-937, 48 h, read-out: Activity. Summed up: as §3
Series [7] concerns U-937. Put plainly: Induction of late apoptosis in human U937 cells at 100 uM after 48 hrs by flow cytometry using FITC-conjugated annexin V and propidium iodide staining relative to control. It counts as functional. Summed up: as §3
For series [8], the system named is U-937. The experiment in a line: Induction of early apoptosis in human U937 cells at 100 uM after 48 hrs by flow cytometry using FITC-conjugated annexin V and propidium iodide staining relative to control. Format: functional. In short, it runs like this:
as §3

Broadly, the IC50 is the concentration that inhibits the measured activity by half. Read a high IC50 as a need for much substance.

The structures appear in SMILES notation. In brackets after ≈: the same amount, converted by molar mass. Activity calls are given as the source filed them. The rule behind the calls is not given here. A value given as a limit tells only on which side of the number the result lay.

As for `COC(=O)[C@@H](Cc1ccccc1)NC(=O)C1(c2ccccc2)c2ccccc2-c2ccccc21`, the IC50 in the series on SK-MEL-5 amounted to 23 µM; in the series with UACC-62, 27 µM.
As to `COC(=O)[C@@H](Cc1ccccc1)NC(=O)CCC(c1ccccc1)(c1ccccc1)c1ccccc1`, the IC50 was 6.1 µM in the series on MCF7; 2.5 µM with SK-MEL-5; 74 µM with PC-12; 40 µM in the series on UACC-62; 6.8 µM with U-937 [1]; 6 µM in the series on HL-60 [2].
On to `COC(=O)[C@@H](Cc1ccccc1)NC(=O)C(c1ccccc1)(c1ccccc1)c1ccc(O)cc1`, for which the IC50 with SK-MEL-5 is 8.1 µM; in the series on UACC-62, 21 µM.
On the same counts, the results for `O=C(CC(c1ccccc1)(c1ccccc1)c1ccccc1)NCCc1ccccc1` are 17 µM and 50 µM.
Regarding `COC(=O)[C@@H](Cc1ccccc1)NC(=O)C(c1ccccc1)(c1ccccc1)c1cccs1`, the figures for the IC50 in the series on SK-MEL-5 and with UACC-62 were 12 µM and 21 µM, respectively.
Take `O=C(NCCc1ccccc1)C(c1ccccc1)(c1ccc(O)cc1)c1ccc(O)cc1`: the results for the IC50 with SK-MEL-5 and in the series with UACC-62 were 8.6 µM and 47 µM, respectively.
The corresponding values for `COC(=O)[C@@H](Cc1ccccc1)NC(=O)C(c1ccccc1)(c1ccc(OC)cc1)c1ccc(OC)cc1` are 24 µM and above 100 µM.
In the case of `O=C(NCCc1ccccc1)C1(c2ccccc2)c2ccccc2-c2ccccc21`, the IC50 in the series with SK-MEL-5 and in the series with UACC-62 was 20 µM in each case.
Take `COC(=O)[C@@H](Cc1ccccc1)NC(=O)CC(c1ccccc1)(c1ccccc1)c1ccccc1`: the IC50 in the series with SK-MEL-5 is 5.1 µM; with UACC-62 it was above 100 µM.
The corresponding values for `O=C(NCCc1ccccc1)C(c1ccccc1)(c1ccccc1)c1ccc(O)cc1` are 8.1 µM and 13 µM.
`COC(=O)[C@@H](Cc1ccccc1)NC(=O)C(c1ccccc1)(c1ccccc1)c1ccc(OC)cc1`: the values for the IC50 in the series with SK-MEL-5 and in the series with UACC-62 were 6.1 µM and 27 µM, respectively.
For `O=C(NCCc1ccccc1)C(c1ccccc1)(c1ccccc1)c1ccccc1`, the IC50 in the series with MCF7 is 7.1 µM; with SK-MEL-5 it was 5.8 µM; with PC-12, 31 µM; in the series with UACC-62 it was 8.3 µM; with U-937 [1], 9.5 µM; in the series with HL-60 [2] it was 7.7 µM. In addition, the outcome with HL-60 [3] was Active.
As to `COc1ccc(C(C(=O)NCCc2ccccc2)(c2ccccc2)c2ccc(OC)cc2)cc1`, the results for the 50% inhibitory concentration (IC50) in the series on SK-MEL-5 and with UACC-62 were 14 µM and 20 µM, respectively. The outcome in the series with HL-60 [3] was Active.
Regarding `COC(=O)[C@@H](Cc1ccccc1)NC(=O)C(c1ccccc1)(c1ccccc1)c1ccccc1`, the IC50 with MCF7 turned out to be 8 µM; in the series with SK-MEL-5, 5.7 µM; with PC-12, 16 µM; with UACC-62, 14 µM; in the series with U-937 [1], 7.2 µM; with HL-60 [2], 7.3 µM. For the same compound, the outcome in the series on HL-60 [3] was Active. For the same compound, the solubility in series [4] amounted to 20 µM (≈ 8.99 µg/mL).
On to `COC(=O)[C@@H](Cc1ccccc1)NC(=O)C(c1ccc(O)cc1)(c1ccc(O)cc1)c1ccc(O)cc1`, for which the IC50 in the series on SK-MEL-5 was 13 µM; in the series on UACC-62, 27 µM.
Consider `COc1ccc(C(C(=O)NCCc2ccccc2)(c2ccccc2)c2ccccc2)cc1`, for which the IC50 in the series on SK-MEL-5 was found to be 29 µM; in the series with UACC-62, 13 µM. Also, the outcome in the series with HL-60 [3] was Active.
In the case of `O=C(NCCc1ccccc1)C(c1ccccc1)(c1ccccc1)c1ccc(O)c(O)c1`, the IC50 with MCF7 came to 8.1 µM; with SK-MEL-5, 4.2 µM; with PC-12, 85 µM; in the series with UACC-62, 2.1 µM; in the series with U-937 [1], 5.9 µM; in the series on HL-60 [2], 6.2 µM. Besides, the result with HL-60 [3] was Active. Also, the Activity in the series on U-937 [5] came to 12.79%; in the series with U-937 [7], 58.56%; in the series with U-937 [8] it was 23.17%. Besides, in the series on U-937 [6], the viability at 100 µM came to 5.48%. Also, the solubility in series [4] came out at 80 µM (≈ 33.9 µg/mL).
For the compound `COc1ccc(C(C(=O)NCCc2ccccc2)(c2ccc(OC)cc2)c2ccc(OC)cc2)cc1`, the values for the IC50 in the series on SK-MEL-5 and with UACC-62 were 20 µM and above 100 µM, respectively.
Take `O=C(NCCc1ccccc1)C(c1ccccc1)(c1ccccc1)c1cccs1`: the IC50 in the series on SK-MEL-5 is 9 µM; with UACC-62, 13 µM.
The corresponding values for `COC(=O)[C@@H](Cc1ccccc1)NC(=O)C(c1ccccc1)(c1ccc(O)cc1)c1ccc(O)cc1` are 6.7 µM and 20 µM.
On the same counts, the results for `COC(=O)[C@@H](Cc1ccccc1)NC(=O)C(c1ccc(OC)cc1)(c1ccc(OC)cc1)c1ccc(OC)cc1` are 49 µM and above 100 µM.
Consider `O=C(CCC(c1ccccc1)(c1ccccc1)c1ccccc1)NCCc1ccccc1`, for which the IC50 in the series on SK-MEL-5 is 5.5 µM; in the series with UACC-62, 50 µM.
As for `COC(=O)[C@@H](Cc1ccccc1)NC(=O)CCCC(c1ccccc1)(c1ccccc1)c1ccccc1`, the results for the IC50 with SK-MEL-5 and with UACC-62 were 5.8 µM and 45 µM, respectively.
Consider `O=C(CCCC(c1ccccc1)(c1ccccc1)c1ccccc1)NCCc1ccccc1`, for which the IC50 was 5.4 µM in the series with SK-MEL-5 and 26 µM in the series with UACC-62. Further, the outcome with HL-60 [3] was Active.
As for `O=C(NCCc1ccccc1)C(c1ccc(O)cc1)(c1ccc(O)cc1)c1ccc(O)cc1`, the results for the IC50 in the series with SK-MEL-5 and with UACC-62 were 36 µM and 71 µM, respectively.

The values are drawn from ChEMBL document CHEMBL1151786, “Triphenylmethylamides (TPMAs): Structure-activity relationship of compounds that induce apoptosis in melanoma cells” (Bioorg Med Chem Lett, 2008).
